Assay outcomes: PubChem BioAssay, Broad Institute
Compounds with a hit are over-represented: about 2.6% of the library has one in this group of screens.
FN deposit inh: fibronectin deposition inhibition; inhibition, % at 12.6 µM; 0.086% of 350,000 active; AID 743247; AH1F fibroblasts, Alexa488-fibronectin deposition fluorescence, overnight;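 active = mean inhibition across replicates of 30% or more, regardless of how many single replicates reach that level; inconclusive = mean under 30% yet at least half of replicates reach 30%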;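 note: positive control wells lacked labelled fibronectin entirely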
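material = AH1F fibroblast monolayer depositing Alexa488-labelled fibronectin into matrix | amount = 10000 AH1F cells/well | buffer or medium = DMEM plus 2% serum, read in PBS | incubation = 1 h cell adhesion before compound, then overnight fibronectin incubation | detection = fluorescence at 485 nm excitation, 525 nm emission | evaluation = percent inhibition as loss of matrix-bound fibronectin fluorescence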
S100A4 inh HTS: blocks human S100A4 binding to myosin IIA peptide | inhibition, % at 10.7 µM | S100A4/TAMRA-MyoIIA peptide fluorescence polarization | 0.14% of 360,000 active;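 active = mean inhibition of at least 70% across replicates, with every replicate also reaching that level; inconclusive = mean inhibition reaches 70% but some replicates fall short; inactive = mean inhibition below 70%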
Target sequence (P26447 whole entry, looked up): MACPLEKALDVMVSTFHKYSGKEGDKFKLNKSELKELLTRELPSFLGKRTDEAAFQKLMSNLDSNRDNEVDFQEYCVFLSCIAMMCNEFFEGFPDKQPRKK
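Material: human S100A4 monomer with TAMRA-labelled myosin IIA peptide; buffer or medium: HEPES pH 7.2 with CaCl2, KCl, NaCl, DTT, Triton; compound dosing: one concentration per compound; schedule: 5 min incubation before reading; benchmarks: neutral control DMSO, positive control TFP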
rRNA inh HTS: inhibits bacterial ribosomal RNA function over humanized ribosomes; AID 720706; GFP signal change (wild-type ribosome), % (test concentration not listed); E. coli WT GFP vs humanized-ribosome RFP mutants, fluorescence, 24 h; stronger effect = lower value; DMSO median 0, no signal -100; 1.6% of 350,000 active;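 active = significant combined selectivity score with lowered wild-type GFP, culture density cut under 30%, mutant RFP and density less affected; inactive = any of these conditions unmet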
miR122 inh: miR-122 inhibition in Huh7 cells; Huh7 miR-122 Renilla luciferase sensor, 48 h; neutral wells = 0, positive control = 100; activation (reporter increase), % at 12.5 µM; 0.3% of 340,000 active;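 active = mean replicate activation score at least 90 and every replicate individually at or above 90; inconclusive = only one of the two criteria met; inactive = neither criterion met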;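 note: higher luciferase means less miR-122 activity so hits act as miR-122 inhibitors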
Vif imaging: blocks HIV Vif function | HEK293T cells, Vif self-association by quenched fluorescence, imaging, 24 h | inhibition, % at 7.49 µM | 0.35% of 340,000 active; in the data active = inhibition above about 50%, passing the limit was not always enough; inconclusive = no clear call, values can overlap the other calls; inactive = below about 31%
HIV Env fusion: inhibitors of HIV Env-mediated cell fusion. HeLa-JRFL Env/CEM21 cell fusion, luciferase. inhibition, % at 12.3 µM. 1.1% of 360,000 active;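 active = mean replicate inhibition score of at least 50 and every replicate individually at or above 50; inconclusive = only one of the two criteria met; inactive = mean below 50 and not all replicates reaching 50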;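 note: 0% = plate neutral controls and 100% = maraviroc near 300 nM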
* marks the source's active call; other numbers are inactive results; ? = inconclusive; . = not tested or not shown; [ ] = another dose, or the depositor's remark.

SMILES	FN deposit inh	S100A4 inh HTS	rRNA inh HTS	miR122 inh	Vif imaging	HIV Env fusion
O=C(CN1C(=O)/C(=C/c2cccc(Cl)c2)SC1=S)NC1C=CS(=O)(=O)C1 (stereo not given)	-5.7	-8.3	4.6	-3.3	1.9	-3.7
Cc1ccc(NC(=O)COC(=O)Cc2cccs2)c(Br)c1	.	-1.8	-1.4	-9.1	.	11.3
Cc1ccc(C(=O)CSc2nc(C)cc(SCc3nnc(-c4ccccc4)o3)n2)cc1	4.9	.	.	0.7	-2.4	61.7*
O=c1c2ccccc2cnn1-c1nc2ccccc2[nH]1	.	6.6	7.1	.	-4.4	62.6*
COc1cc(/C=N/n2cnnc2)ccc1OS(=O)(=O)c1ccccc1[N+](=O)[O-]	4.2	-4.8	-19.2*	.	-2.3	.
O=S(=O)(NCCc1ccc(F)cc1)c1cc(C(F)(F)F)ccc1Br	3.6	-4.9	-12.8	126.9*	.	37.8
CCOc1ccc(-c2nnc3n2N=C(c2ccc(OC)cc2)CS3)cc1	11.4	.	.	-2.4	50.4*	-67.9
S=C1NCCc2ccc(Cl)cc2C1c1ccccc1Cl (stereo not given)	-5.4	.	.	16.1	-3.5	-68.5
O=C1Oc2ccccc2C(=O)/C1=C\N1CCN(c2ccccc2)CC1	0.2	-12.1	-33.1*	-7.4	9.5	2.8
CN1C(=O)c2cc(NC(=O)NC3CCCC3)ccc2OC[C@@H]2O[C@H](CC(=O)NC3CCC3)CC[C@@H]21	0.1	.	-0.6	2.3[16.7 µM]	.	70.8*[16.7 µM]
CCCCSc1nn[nH]n1	.	-1.2	11.6	-0.8	52.0*	.
Cc1cc(Nc2cccc(C(F)(F)F)c2)cc(=O)n1-c1cccc(C(F)(F)F)c1	-3.8	4.4	-2.8	.	.	67.5*
COc1ccc(CCN2C(=O)CC(C(N)=O)SC2=Nc2ccccc2)cc1 (stereo not given)	-10.3	0.4	-27.2*	-1.2	-0.1	13.0
CCOC(=O)c1cccc(S(=O)(=O)N(CCO)Cc2cc3cc(OC)ccc3[nH]c2=O)c1	.	-2.3	-17.9*	-6.7	-1.1	.
NC(=O)c1cccc(-c2ccnc3c2CC(C(=O)NCc2ccco2)O3)c1 (stereo not given)	5.9	7.1	11.1	21.6	-2.5	-83.5
O=C(COc1ccccc1Br)c1ccc(O)cc1O	.	-4.4	-42.4*	1.2	-3.1	.
COc1ccc2c3c(n(C)c2c1)[C@@H](CO)N(C(=O)c1ccncc1)CC31CN(CC2CC2)C1	.	18.5	2.3	.	.	.
Cc1ccc(Oc2coc3cc(O)ccc3c2=O)cc1	-2.0	-1.6	-24.0*	-1.9	-9.9	-19.7
COCC#Cc1ccc2c(c1)O[C@H](CN(C)S(C)(=O)=O)[C@@H](C)CN([C@H](C)CO)S2(=O)=O	11.1	3.4	-2.4	9.2[16.7 µM]	.	-0.1[16.7 µM]
CNC[C@@H]1Oc2cc(-c3cccc(C(=O)N(C)C)c3)ccc2S(=O)(=O)N([C@H](C)CO)C[C@H]1C	.	-5.6	1.5	-0.9[16.7 µM]	.	-2.4[16.7 µM]
COCCCn1c(SCCc2ccccc2)nc2cc(OC)c(OC)cc2c1=N	7.4	1.2	-41.0*	-1.9	18.0	-6.0
COc1ccc(NC(=O)c2ccc(CN3CCN(c4ccccc4)CC3)cc2)cc1	.	.	.	-6.5	-2.8	.
Fc1ccc(Cn2nnnc2C(c2ccc(Cl)cc2)N2CCSCC2)cc1 (stereo not given)	-1.8	.	.	13.6	2.5	52.3*
Cc1ccc2cc(CN(Cc3ccco3)S(=O)(=O)c3c(C)ccc4nsnc34)c(=O)[nH]c2c1	.	.	.	-1.3	-3.9	.
Cc1ccccc1NC(=S)NCCc1c[nH]c2ccccc12	5.0	2.9	-24.1*	.	3.6	5.7
CC(=O)c1ccc(Nc2c3c(nc4ccccc24)CCCC3)cc1	-3.1	6.1	-35.2*	.	7.2	-0.2
Cc1cc2cc(CN(Cc3ccco3)S(=O)(=O)c3c(C)ccc4nsnc34)c(=O)[nH]c2cc1C	.	.	.	-2.2	-4.3	77.3*
CCn1c(Cl)c(C=O)s/c1=N\S(=O)(=O)c1ccccc1	50.1*	-27.0	4.6	-72.1	12.6	-42.8
